# Screening data deposited in PubChem BioAssay by Broad Institute.
# GASC1 inh – inhibitors of human demethylase GASC-1 KDM4C; 96,000 compounds, 0.15% hits; GST-KDM4C 2-372, H3K9me3 peptide, LANCE TR-FRET; inhibition, % at 12.5 µM;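 active means mean replicate inhibition above about 25%, with at least 55% of replicates also reaching it, limit read from the data, passing the limit was not always enough; inconclusive means only one of those two conditions met; inactive means neither condition met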
# Target sequence (Q9H3R0 2-372 limits assumed): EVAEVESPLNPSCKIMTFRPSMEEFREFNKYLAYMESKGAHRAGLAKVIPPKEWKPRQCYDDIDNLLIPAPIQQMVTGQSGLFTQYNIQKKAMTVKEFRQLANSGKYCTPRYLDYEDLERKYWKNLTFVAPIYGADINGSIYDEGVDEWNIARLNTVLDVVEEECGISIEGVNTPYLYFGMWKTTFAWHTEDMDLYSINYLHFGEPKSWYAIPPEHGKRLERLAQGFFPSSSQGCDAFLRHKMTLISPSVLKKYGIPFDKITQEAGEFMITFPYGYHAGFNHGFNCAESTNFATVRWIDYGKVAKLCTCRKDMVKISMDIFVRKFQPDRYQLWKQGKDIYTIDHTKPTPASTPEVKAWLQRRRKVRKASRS
#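 Material: GST-tagged GASC-1 (JMJD2C) catalytic fragment, aa 2-372 / Quantity: enzyme final amount 10 nM / Medium: HEPES buffer, pH 7.5, plus ascorbate / Doses: one test concentration per compound / Incubation: 30 min reaction, 60 min detection, RT / Measured by: LANCE TR-FRET / Read-out: inhibition from TR-FRET ratio decrease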
# Pf Dd2 inh – inhibitors of Plasmodium falciparum Dd2 growth; P. falciparum Dd2 growth, SYBR Green, 72 h; stronger effect = lower value; 94,000 compounds, 2.3% hits; activity change, % at 10 µM; in the data active means activity change below about -80%; inconclusive means no clear call, values can overlap the other calls
# IDH1 mut inh – blocks human IDH1 R132H reductase activity | 70,000 compounds, 0.18% hits | inhibition, % at 10 µM | diaphorase/resazurin fluorescence, 60 min | O75874; in the data active means inhibition above about 34%; inconclusive means no clear call, values can overlap the other calls; inactive means below about 11%;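 further: 0% = DMSO and 100% = no enzyme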
# T cruzi growth-1 – inhibitors of T. cruzi proliferation; 77,000 compounds, 5.9% hits; T. cruzi beta-gal in NIH3T3, GalScreen luminescence, 90 h; inhibition, % at 8.34 µM; AID 624255;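 active means mean inhibition above about 93%, with at least 55% of replicates each passing it, limit read from the data, passing the limit was not always enough; inconclusive means only one of those two conditions holds; inactive means neither condition holds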
# T cruzi growth-2 – Trypanosoma cruzi proliferation inhibition; inhibition, % at 8.35 µM; shares compounds with T cruzi growth-1; 5,600 compounds, 72% hits; T. cruzi beta-gal in NIH3T3, GalScreen luminescence, 90 h; AID 651739;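 active means mean replicate inhibition above about 95% and at least 55% of replicates individually reaching it, limit read from the data; inconclusive means only one of the two criteria is met; inactive means neither criterion is met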
# T cruzi growth-3 – blocks T. cruzi growth in NIH3T3 host cells; shares compounds with T cruzi growth-1; 5,600 compounds, 21% hits; inhibition, % at 2.09 µM; AID 651740; T. cruzi beta-gal in NIH3T3, GalScreen luminescence, 90 h;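 active means mean inhibition above about 95%, with at least 55% of replicates also reaching it, limit read from the data; inconclusive means meets just one of the two conditions; inactive means meets neither condition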;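 further: plate controls were neutral control median for no effect and positive control median for full effect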
# 3T3 cytotox – kills mouse NIH/3T3 fibroblasts | NIH/3T3 viability, CellTiter-Glo ATP luminescence, 90 h | cytotoxicity (signal decrease), % at 8.35 µM | 5,600 compounds, 14% hits | shares compounds with T cruzi growth-1;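 active means mean signal decrease across replicates above about 35% based on untreated-well scatter, with enough replicates individually passing, limit read from the data; inconclusive means no rule stated though some were filed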;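 further: 0% = median of neutral control wells and 100% = median of positive control wells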
# NIH3T3 tox 2 – NIH/3T3 (mouse) viability loss; 5,600 compounds, 56% hits; NIH/3T3 viability, CellTiter-Glo ATP luminescence, 90 h; inhibition, % at 24.9 µM; shares compounds with T cruzi growth-1;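 active means mean loss of cell viability signal at or above a set limit, and enough replicates individually reaching it; inconclusive means meets only the mean limit or only the replicate share; inactive means meets neither condition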;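 further: 0% = median of neutral control wells and 100% = median of positive control wells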
# An asterisk follows results filed as active; ? = inconclusive; . = no result given. The list is not random: actives were taken first. Their share in the collection is about 5.9%.
SMILES,GASC1 inh,Pf Dd2 inh,IDH1 mut inh,T cruzi growth-1,T cruzi growth-2,T cruzi growth-3,3T3 cytotox,NIH3T3 tox 2
O=C1c2ccccc2C(=O)N1Cc1cc(NS(=O)(=O)c2ccccc2)ccc1Cl,.,.,0,.,.,.,.,.
O=C(C[C@H]1CC[C@@H]2[C@H](COC[C@H](O)CN2C(=O)Nc2ccc(Cl)c(Cl)c2)O1)NCc1ccc(F)cc1,3,2,.,39,.,.,.,.
CS(=O)(=O)N(CC(=O)Nc1cc(Cl)cc(Cl)c1)c1cccc(Cl)c1,.,.,0,.,.,.,.,.
COc1ccc2c3c([nH]c2c1)[C@@H](CO)N(C(=O)Nc1ccc(F)cc1)CC31CCN(S(=O)(=O)c2cccc(C)c2)CC1,-2,-42,.,.,.,.,.,.
COc1ccc(S(=O)(=O)N(C)C[C@@H]2Oc3ccc(NC(=O)Cc4cn(C)c5ccccc45)cc3C(=O)N([C@@H](C)CO)C[C@@H]2C)cc1,-7,-73,-6,102*,85,27,-5,46*
COc1ccc(Br)c(/C=N/NC(=O)c2cccc(C(=O)NO)c2)c1,.,.,0,.,.,.,.,.
COc1ccc2c3c([nH]c2c1)[C@H](CO)N(C(=O)c1cccc(F)c1)CC31CN(C(=O)CC2CC2)C1,6,-78,.,.,.,.,.,.
O=C(NC[C@@H]1[C@@H](c2ccccc2)[C@@H](CO)N1C(=O)Cc1cccnc1)C1CC1,1,-54,.,100*,-35,-65,-15,-8
CC(C)NC(=O)Nc1ccc2c(c1)C(=O)N([C@H](C)CO)C[C@H](C)[C@@H](CN(C)C(=O)Nc1ccc(C(F)(F)F)cc1)OCCCC[C@H](C)O2,-2,-46,.,98*,98*,95,13,5
CN(C)CC(=O)N1[C@H](CO)[C@@H](c2ccc(C#CC3CCCCC3)cc2)[C@@H]1C#N,-1,-20,.,99*,102*,66,-12,106*
C[C@@H]1CN([C@@H](C)CO)S(=O)(=O)c2ccc(C#CC3CC3)cc2O[C@H]1CN(C)CC1CCOCC1,0,-36,0,109*,90,77,65*,89*
C[C@@H]1CN([C@@H](C)CO)S(=O)(=O)c2ccc(-c3cccc(C#N)c3)cc2O[C@@H]1CN(C)C(=O)c1ccccc1,-1,-39,0,109*,104*,56,54*,72*
CCN(CC(=O)Nc1cccc([N+](=O)[O-])c1)S(=O)(=O)c1ccc(F)cc1,.,.,0,.,.,.,.,.
OC[C@@H]1[C@H](c2ccc(C#Cc3ccccc3F)cc2)[C@H]2CN(Cc3cncnc3)CCCCN12,0,-76,.,118*,103*,96*,44*,105*
CS(=O)(=O)N(CC(=O)Nc1ccccc1Sc1ccccc1)c1ccc(Cl)c(Cl)c1,.,.,0,.,.,.,.,.
C[C@H]1CCCCO[C@@H](CN(C)C(=O)Cc2ccccc2)[C@@H](C)CN([C@@H](C)CO)C(=O)c2cc(NS(=O)(=O)c3ccccc3)ccc2O1,1,-58,1,.,.,.,.,.
O=C(O)[C@H]1[C@H](CO)[C@H]2Cn3c(ccc(/C=C/c4ccccc4)c3=O)[C@H]2N1Cc1ccc2c(c1)OCO2,13,.,.,127*,88,65,30,63*
C[C@H](CO)N1C[C@H](C)[C@H](CN(C)C(=O)Cc2ccccc2)OCCCC[C@H](C)Oc2ccc(N(C)C)cc2C1=O,2,-39,-1,104*,?,25,-10,-23
O=C(CCCN1C(=O)c2ccccc2C1=O)Nc1ccc(Br)cc1F,.,.,0,.,.,.,.,.
C[C@@H]1CCCCO[C@H](CN(C)CC2CCCCC2)[C@H](C)CN([C@@H](C)CO)C(=O)c2cc(NC(=O)Nc3ccc(F)cc3)ccc2O1,0,-80,.,120*,97*,114*,54*,103*
O=C1C=C(NCCc2ccccc2)CC(c2ccco2)C1 (stereo unspecified),.,.,0,.,.,.,.,.
COC(=O)c1sccc1-c1ccc(-c2ccn(C(=O)c3ccc(Cl)cc3)n2)o1,.,.,-1,.,.,.,.,.
CCC(=O)N1CC[C@@H]2[C@H]1c1cc(-c3ccc(F)cc3)ccc1N(C)[C@@H]2CO,3,-9,.,101*,107*,66,8,24*
CCCN(C)C[C@@H]1Oc2cc(C#Cc3ccccc3)ccc2S(=O)(=O)N([C@@H](C)CO)C[C@@H]1C,-5,-79,-1,111*,113*,72,4,104*
OC[C@@H]1[C@@H](c2ccc(-c3ccccc3F)cc2)[C@@H]2CN(Cc3ccncc3)CCCCN12,3,7,.,75,.,.,.,.
SMILES,GASC1 inh,Pf Dd2 inh,IDH1 mut inh,T cruzi growth-1,T cruzi growth-2,T cruzi growth-3,3T3 cytotox,NIH3T3 tox 2
C[C@H]1CCCCO[C@@H](CN(C)S(=O)(=O)c2cccs2)[C@@H](C)CN([C@@H](C)CO)C(=O)c2cc(NC(=O)Nc3ccc(C(F)(F)F)cc3)ccc2O1,0,-89*,1,?,96*,110*,-13,7
O=C(C1CCC1)N1CCCCN2[C@@H](CO)[C@@H](c3ccc(C#CC4(O)CCCC4)cc3)[C@@H]2C1,-1,35,.,?,89,54,5,0
C[C@H](CO)N1C[C@H](C)[C@H](CN(C)Cc2ccccc2)Oc2ccc(NC(=O)CCCCCC(=O)Nc3ccccc3N)cc2CC1=O,-1,-50,0,45,.,.,.,.
CCOc1ccc(-c2nc(C#N)c(NCCCN(CC)CC)o2)cc1,.,.,0,.,.,.,.,.
C[C@@H]1CN([C@@H](C)CO)S(=O)(=O)c2ccc(C3=CCCC3)cc2O[C@H]1CN(C)C(=O)C1CCCCC1,-1,-22,.,?,91,60,26,41*
C[C@@H]1CN([C@@H](C)CO)S(=O)(=O)c2ccc(C#CC3CCCCC3)cc2O[C@H]1CN(C)C(=O)Cc1ccncc1,0,-70,66*,?,103*,78,17,103*
C[C@@H]1CN([C@H](C)CO)C(=O)c2cccc(NC(=O)c3nc4ccccc4s3)c2O[C@H]1CN(C)Cc1ccc(C(F)(F)F)cc1,-1,-77,.,96,.,.,.,.
Cc1ccccc1S(=O)(=O)N1CCCCN2[C@H](CO)[C@@H](c3ccc(-c4cccc(F)c4)cc3)[C@H]2C1,-1,-40,.,106*,104*,59,18,76*
N#Cc1cccc(-c2ccc([C@H]3[C@H](CO)N4CCCCN(C(=O)Nc5ccc(F)cc5)C[C@@H]34)cc2)c1,-1,4,.,102*,104*,66,21,105*
CC1(C)CC(n2c(NCCO)nc3c(c2=O)C2(CCCCC2)Cc2ccccc2-3)CCO1 (stereo unspecified),.,.,1,.,.,.,.,.
